# Results published in ChEMBL document CHEMBL4732230, “Design, synthesis, and biological evaluation of 4-benzoylamino-1H-pyrazole-3-carboxamide derivatives as potent CDK2 inhibitors” (Eur J Med Chem, 2021).
# Calls of active or inactive are those of the source. The rule behind the calls is not given here.
# Tests used:
# [1] = target: Cyclin-dependent kinase 1/cyclin B1 (Homo sapiens, UniProt P06493); format: protein-complex assay
# CDK2/Cyclin A2 = CDK2/Cyclin A2 (Homo sapiens, UniProt P24941); assay: Inhibition of CDK2/cyclin A2 (unknown origin) using FAM-labeled peptide and ATP as substrate preincubated for 10 mins followed by substrate addition by mobility shift assay; format: protein-complex assay
# A2058 [2] = assay: Induction of apoptosis in human A2058 cells assessed as early apoptotic cells at 1 uM measured after 48 hrs by Annexin V-FITC/propidium iodide staining based flow cytometry (reference value: 3.13 %); format: functional
# CDK4/Cyclin D3 = CDK4/Cyclin D3 (Homo sapiens, UniProt P11802); assay: Inhibition of CDK4/cyclin D3 (unknown origin) using FAM-labeled peptide and ATP as substrate preincubated for 10 mins followed by substrate addition by mobility shift assay; format: protein-complex assay
# Chain of CDK4/Cyclin D3 (P11802 whole entry): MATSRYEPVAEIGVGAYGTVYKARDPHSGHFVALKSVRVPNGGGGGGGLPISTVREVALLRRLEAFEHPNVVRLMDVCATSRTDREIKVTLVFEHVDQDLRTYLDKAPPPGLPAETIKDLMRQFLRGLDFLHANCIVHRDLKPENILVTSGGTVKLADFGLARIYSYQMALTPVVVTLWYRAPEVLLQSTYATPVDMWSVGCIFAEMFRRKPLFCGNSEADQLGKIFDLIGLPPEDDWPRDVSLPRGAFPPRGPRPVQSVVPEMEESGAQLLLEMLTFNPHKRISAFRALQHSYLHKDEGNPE
# Chain of CDK4/Cyclin D3 (P30281 whole entry, further chain): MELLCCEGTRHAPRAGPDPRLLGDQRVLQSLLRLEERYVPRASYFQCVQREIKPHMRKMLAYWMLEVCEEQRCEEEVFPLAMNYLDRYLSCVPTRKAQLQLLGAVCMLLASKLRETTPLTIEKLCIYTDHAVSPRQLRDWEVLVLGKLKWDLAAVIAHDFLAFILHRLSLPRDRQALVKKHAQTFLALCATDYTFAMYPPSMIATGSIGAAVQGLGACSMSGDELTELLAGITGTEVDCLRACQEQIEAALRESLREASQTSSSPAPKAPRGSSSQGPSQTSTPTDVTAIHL
# A2058 [3] = assay: Antiproliferative activity against human A2058 cells assessed as reduction in cell viability measured after 96 hrs by Celltiter-Glo luminescent assay; format: functional, cell-based; conditions: A2058, 96 h
# Method in brief: (§1)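 Cells in DMEM (A2058, MRC5) or RPMI 1640 (MV4-11), each with 10% fetal bovine serum and 1% penicillin/streptomycin. Cells were plated in 96-well plates and exposed to serially concentrated compound for 96 h, with DMSO as control. Viability was read by CellTiter-Glo luminescence and IC50 derived.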
# [4] = target: Cyclin-dependent kinase 2 (Homo sapiens) (UniProt P24941); assay: Inhibition of CDK2 in human MV4-11 cells assessed as reduction in Rb phosphorylation at Ser780 after 24 to 48 hrs by immunoblot analysis; format: cell-based; conditions: dose 0.375-6 µM, time lower […], time upper 48.0 hrs
# Method in brief: (§2)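 MV4-11 cells treated with compound for 24 h or 48 h. Lysates were separated on 8% or 10% SDS-PAGE and transferred to nitrocellulose. Membranes were immunoblotted for phospho-Rb Ser780, phospho-Rb Ser807/811 and total Rb, with β-actin as loading control. Detection used HRP secondary at 1:10,000 and ECL.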
# [5] = target: Cyclin-dependent kinase 2 (Homo sapiens) (UniProt P24941); assay: Inhibition of CDK2 in human MV4-11 cells assessed as reduction in Rb phosphorylation at Ser807/811 at 0.375 to 6 uM by immunoblot analysis; format: cell-based; conditions: dose 0.375-6 µM, time lower […], time upper 48.0 hrs, TDE = time-dependent effect
# Method in brief: as §2
# A2058 [6] = assay: Induction of apoptosis in human A2058 cells assessed as early apoptotic cells at 0.4 uM measured after 48 hrs by Annexin V-FITC/propidium iodide staining based flow cytometry (reference value: 3.13 %); format: functional
# A2058 [7] = assay: Induction of apoptosis in human A2058 cells assessed as late apoptotic cells at 0.4 uM measured after 48 hrs by Annexin V-FITC/propidium iodide staining based flow cytometry (reference value: 1.85 %); format: functional
# A2058 [8] = assay: Induction of cell cycle arrest in human A2058 cells assessed as accumulation at G2 phase at 0.4 uM after 24 hrs by propidium iodide/RNase staining based flow cytometric analysis (reference value: 21.19 %); format: functional
# A2058 [9] = assay: Induction of cell cycle arrest in human A2058 cells assessed as accumulation at G1 phase at 0.4 uM after 24 hrs by propidium iodide/RNase staining based flow cytometric analysis (reference value: 48.05 %); format: functional
# MRC5 = assay: Cytotoxicity against human MRC5 cells assessed as reduction in cell viability measured after 96 hrs by Celltiter-Glo luminescent assay; format: cell-based; conditions: MRC5, 96 h
# Method in brief: as §1
# [10] = target: Cyclin-dependent kinase 2 (Homo sapiens) (UniProt P24941); assay: Inhibition of CDK2 in human MV4-11 cells assessed as reduction in Rb phosphorylation at Ser807/811 after 24 to 48 hrs by immunoblot analysis; format: cell-based; conditions: dose 0.375-6 µM, time lower […], time upper 48.0 hrs
# Method in brief: as §2
# A2058 [11] = assay: Induction of apoptosis in human A2058 cells assessed as necrotic cells at 0.2 uM measured after 48 hrs by Annexin V-FITC/propidium iodide staining based flow cytometry (reference value: 0.37 %); format: functional
# CDK7/Cyclin H/MNAT1 = CDK7/Cyclin H/MNAT1 (Homo sapiens, UniProt P50613); assay: Inhibition of CDK7/cyclinH/MAT1 (unknown origin) using FAM-labeled peptide and ATP as substrate preincubated for 10 mins followed by substrate addition by mobility shift assay; format: protein-complex assay
# Chain of CDK7/Cyclin H/MNAT1 (P51946 whole entry): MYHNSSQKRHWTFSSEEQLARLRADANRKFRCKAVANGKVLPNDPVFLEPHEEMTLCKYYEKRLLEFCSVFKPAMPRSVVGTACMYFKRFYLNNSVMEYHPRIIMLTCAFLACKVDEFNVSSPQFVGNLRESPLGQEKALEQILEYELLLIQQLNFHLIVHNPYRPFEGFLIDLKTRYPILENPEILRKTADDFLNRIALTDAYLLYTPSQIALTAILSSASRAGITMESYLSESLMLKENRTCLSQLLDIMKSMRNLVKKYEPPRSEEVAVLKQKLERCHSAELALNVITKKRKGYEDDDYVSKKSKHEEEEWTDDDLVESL
# Chain of CDK7/Cyclin H/MNAT1 (P50613 whole entry): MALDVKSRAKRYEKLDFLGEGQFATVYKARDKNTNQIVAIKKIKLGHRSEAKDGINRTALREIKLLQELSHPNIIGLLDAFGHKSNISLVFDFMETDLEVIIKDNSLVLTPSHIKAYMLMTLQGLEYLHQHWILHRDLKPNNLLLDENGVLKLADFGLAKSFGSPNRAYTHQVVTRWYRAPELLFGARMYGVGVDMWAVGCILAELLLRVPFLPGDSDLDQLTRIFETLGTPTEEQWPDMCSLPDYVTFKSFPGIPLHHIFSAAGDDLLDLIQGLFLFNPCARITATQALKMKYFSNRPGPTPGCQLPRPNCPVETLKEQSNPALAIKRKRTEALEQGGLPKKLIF
# Chain of CDK7/Cyclin H/MNAT1 (P51948 whole entry, further chain): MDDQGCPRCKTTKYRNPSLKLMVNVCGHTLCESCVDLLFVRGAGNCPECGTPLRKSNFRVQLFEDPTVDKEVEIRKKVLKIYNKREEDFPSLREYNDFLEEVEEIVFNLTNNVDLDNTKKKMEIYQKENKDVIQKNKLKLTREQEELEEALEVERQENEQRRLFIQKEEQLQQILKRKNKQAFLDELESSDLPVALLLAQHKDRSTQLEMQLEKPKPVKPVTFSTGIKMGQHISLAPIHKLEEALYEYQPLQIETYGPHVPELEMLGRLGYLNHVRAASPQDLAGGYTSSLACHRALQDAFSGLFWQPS
# Method in brief: (§3)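 Mobility shift assay in 50 mM HEPES pH 7.5 with 0.0015% Brij-35. Kinase was added to serially diluted compound in 10% DMSO and held 10 min at room temperature. FAM-labeled peptide and ATP were then added and the mixture incubated at 28 °C for the specified time. Reactions were stopped with EDTA-containing buffer.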
# A2058 [12] = assay: Induction of cell cycle arrest in human A2058 cells assessed as accumulation at S phase at 0.4 uM after 24 hrs by propidium iodide/RNase staining based flow cytometric analysis (reference value: 30.76 %); format: functional
# A2058 [13] = assay: Induction of apoptosis in human A2058 cells assessed as viable cells at 0.2 uM measured after 48 hrs by Annexin V-FITC/propidium iodide staining based flow cytometry (reference value: 94.6 %); format: functional; conditions: read-out: Activity
# A2058 [14] = assay: Induction of apoptosis in human A2058 cells assessed as late apoptotic cells at 1 uM measured after 48 hrs by Annexin V-FITC/propidium iodide staining based flow cytometry (reference value: 1.85 %); format: functional
# CDK12/Cyclin K = CDK12/Cyclin K (Homo sapiens, UniProt Q9NYV4); assay: Inhibition of CDK12/cyclin K (unknown origin) using FAM-labeled peptide and ATP as substrate preincubated for 10 mins followed by substrate addition by mobility shift assay; format: protein-complex assay
# Method in brief: as §3
# A2058 [15] = assay: Induction of apoptosis in human A2058 cells assessed as late apoptotic cells at 0.2 uM measured after 48 hrs by Annexin V-FITC/propidium iodide staining based flow cytometry (reference value: 1.85 %); format: functional
# A2058 [16] = assay: Induction of apoptosis in human A2058 cells assessed as upregulation of cleaved caspase-3 level after 24 hrs by immunoblot analysis; format: functional, cell-based; conditions: dose 0.1875-1.5 µM
# Method in brief: (§4)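 A2058 cells treated with compound for 24 h and lysed. Lysates were run on 8% or 10% SDS-PAGE and transferred to nitrocellulose, then blocked in 5% milk/TBST for 60 min. Blots were probed overnight at 4 °C for cleaved caspase-3 or cleaved PARP, then with HRP secondary at 1:10,000 for 1 h. Detection was by ECL, with tubulin as loading control.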
# A2058 [17] = assay: Induction of apoptosis in human A2058 cells assessed as viable cells at 1 uM measured after 48 hrs by Annexin V-FITC/propidium iodide staining based flow cytometry (reference value: 94.6 %); format: functional; conditions: read-out: Activity
# A2058 [18] = assay: Induction of cell cycle arrest in human A2058 cells assessed as accumulation at G2 phase at 0.2 uM after 24 hrs by propidium iodide/RNase staining based flow cytometric analysis (reference value: 21.19 %); format: functional
# A2058 [19] = assay: Induction of cell cycle arrest in human A2058 cells assessed as accumulation at S phase at 0.2 uM after 24 hrs by propidium iodide/RNase staining based flow cytometric analysis (reference value: 30.76 %); format: functional
# CDK9/cyclin T1 = CDK9/cyclin T1 (Homo sapiens, UniProt P50750); assay: Inhibition of CDK9/cyclin T1 (unknown origin) using FAM-labeled peptide and ATP as substrate preincubated for 10 mins followed by substrate addition by mobility shift assay; format: protein-complex assay
# Chain of CDK9/cyclin T1 (O60563 whole entry): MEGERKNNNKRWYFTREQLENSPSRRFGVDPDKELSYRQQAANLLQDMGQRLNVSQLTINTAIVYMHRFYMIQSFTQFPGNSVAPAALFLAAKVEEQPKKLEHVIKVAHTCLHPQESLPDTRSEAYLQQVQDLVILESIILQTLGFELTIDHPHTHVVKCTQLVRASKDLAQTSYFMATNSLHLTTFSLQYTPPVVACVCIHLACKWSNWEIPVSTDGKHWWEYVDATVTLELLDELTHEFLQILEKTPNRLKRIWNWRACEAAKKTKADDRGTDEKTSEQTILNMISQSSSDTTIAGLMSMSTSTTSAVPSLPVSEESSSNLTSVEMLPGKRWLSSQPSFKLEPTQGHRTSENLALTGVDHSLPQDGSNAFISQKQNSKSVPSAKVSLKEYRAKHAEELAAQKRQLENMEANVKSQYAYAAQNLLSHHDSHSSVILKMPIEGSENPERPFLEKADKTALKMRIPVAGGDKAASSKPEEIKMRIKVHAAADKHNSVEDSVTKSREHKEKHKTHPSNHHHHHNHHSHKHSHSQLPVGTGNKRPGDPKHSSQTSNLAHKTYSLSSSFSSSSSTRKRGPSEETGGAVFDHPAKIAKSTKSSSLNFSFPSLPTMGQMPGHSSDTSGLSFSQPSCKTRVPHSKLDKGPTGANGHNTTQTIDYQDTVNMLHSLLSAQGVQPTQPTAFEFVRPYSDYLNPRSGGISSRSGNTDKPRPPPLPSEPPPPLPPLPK
# Chain of CDK9/cyclin T1 (P50750 whole entry): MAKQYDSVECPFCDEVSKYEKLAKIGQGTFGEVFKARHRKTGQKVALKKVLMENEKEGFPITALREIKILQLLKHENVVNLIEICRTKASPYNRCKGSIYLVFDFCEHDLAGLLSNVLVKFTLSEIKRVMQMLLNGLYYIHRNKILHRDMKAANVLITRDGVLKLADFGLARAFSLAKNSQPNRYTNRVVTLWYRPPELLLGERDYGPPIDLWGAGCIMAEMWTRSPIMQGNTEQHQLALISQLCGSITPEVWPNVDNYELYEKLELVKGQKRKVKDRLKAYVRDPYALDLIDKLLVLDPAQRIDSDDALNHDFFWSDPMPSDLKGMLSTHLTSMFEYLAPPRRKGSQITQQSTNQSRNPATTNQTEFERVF
# [20] = Cytotoxicity against human LX2 cells assessed as inhibition of cell growth at 100 uM measured after 96 hrs by Celltiter-Glo luminescent assay; format: cell-based
# Method in brief: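 LX2 cells grown in DMEM with 10% fetal bovine serum and 1% penicillin/streptomycin, plated in 96-well plates. They were treated with compound at […] or DMSO control for 96 h. Viability was read by CellTiter-Glo luminescence and expressed as percent inhibition.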
# A2058 [21] = assay: Induction of apoptosis in human A2058 cells assessed as upregulation of cleaved PARP level after 24 hrs by immunoblot analysis; format: functional, cell-based; conditions: dose 0.1875-1.5 µM
# Method in brief: as §4
# [22] = target: Cyclin-dependent kinase 2 (Homo sapiens) (UniProt P24941); assay: Inhibition of CDK2 in human MV4-11 cells assessed as downregulation of Mcl-1 expression at 0.1875 to 3 uM after 24 hrs by immunoblot analysis; format: cell-based; conditions: dose 0.1875-3 µM
# Method in brief: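 MV4-11 cells exposed to compound for 24 h. Lysates were resolved by 8% or 10% SDS-PAGE and blotted to nitrocellulose. Blots were probed with anti-Mcl-1 overnight at 4 °C, then HRP secondary at 1:10,000. Bands were developed by ECL, with GAPDH as loading control.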
# [23] = target: Cyclin-dependent kinase 2 (Homo sapiens) (UniProt P24941); assay: Inhibition of CDK2 in human A2058 cells assessed as downregulation of Mcl-1 expression at 0.1875 to 1.5 uM after 24 hrs by immunoblot analysis; format: cell-based; conditions: dose 0.1875-1.5 µM
# [24] = target: Cyclin-dependent kinase 2 (Homo sapiens) (UniProt P24941); assay: Inhibition of CDK2 in human MV4-11 cells assessed as reduction in Rb phosphorylation at Ser780 at 0.375 to 6 uM by immunoblot analysis; format: cell-based; conditions: dose 0.375-6 µM, time lower […], time upper 48.0 hrs, TDE = time-dependent effect
# Method in brief: as §2
# CDK3/Cyclin E = CDK3/Cyclin E (Homo sapiens, UniProt Q00526); assay: Inhibition of CDK3/cyclin E1 (unknown origin) using FAM-labeled peptide and ATP as substrate preincubated for 10 mins followed by substrate addition by mobility shift assay; format: protein-complex assay
# Chain of CDK3/Cyclin E (P24864 whole entry): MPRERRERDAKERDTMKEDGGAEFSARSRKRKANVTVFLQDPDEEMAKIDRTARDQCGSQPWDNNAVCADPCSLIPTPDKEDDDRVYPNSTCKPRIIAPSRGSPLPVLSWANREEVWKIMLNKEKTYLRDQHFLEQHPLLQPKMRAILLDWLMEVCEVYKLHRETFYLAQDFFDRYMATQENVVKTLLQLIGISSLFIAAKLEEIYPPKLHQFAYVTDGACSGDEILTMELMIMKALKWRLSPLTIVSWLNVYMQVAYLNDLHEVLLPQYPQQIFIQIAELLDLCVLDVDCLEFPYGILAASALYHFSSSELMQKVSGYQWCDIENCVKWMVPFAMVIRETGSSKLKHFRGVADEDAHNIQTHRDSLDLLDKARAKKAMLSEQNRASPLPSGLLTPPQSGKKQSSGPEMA
# Chain of CDK3/Cyclin E (Q00526 whole entry): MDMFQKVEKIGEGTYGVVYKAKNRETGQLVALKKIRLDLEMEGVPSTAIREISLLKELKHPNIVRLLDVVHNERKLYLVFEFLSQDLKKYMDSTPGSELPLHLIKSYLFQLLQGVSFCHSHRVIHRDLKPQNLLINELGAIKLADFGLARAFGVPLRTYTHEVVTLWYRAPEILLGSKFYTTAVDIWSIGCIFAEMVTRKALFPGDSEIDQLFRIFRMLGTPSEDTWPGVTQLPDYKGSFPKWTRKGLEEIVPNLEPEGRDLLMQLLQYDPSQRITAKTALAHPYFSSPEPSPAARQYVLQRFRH
# Method in brief: as §3
# A2058 [25] = assay: Induction of apoptosis in human A2058 cells assessed as necrotic cells at 1 uM measured after 48 hrs by Annexin V-FITC/propidium iodide staining based flow cytometry (reference value: 0.37 %); format: functional
# A2058 [26] = assay: Induction of apoptosis in human A2058 cells assessed as necrotic cells at 0.4 uM measured after 48 hrs by Annexin V-FITC/propidium iodide staining based flow cytometry (reference value: 0.37 %); format: functional
# CDK6/cyclin D3 = CDK6/cyclin D3 (Homo sapiens, UniProt Q00534); assay: Inhibition of CDK6/cyclin D3 (unknown origin) using FAM-labeled peptide and ATP as substrate preincubated for 10 mins followed by substrate addition by mobility shift assay; format: protein-complex assay
# Chain of CDK6/cyclin D3 (P30281 whole entry): as the sequence (P30281 whole entry, further chain) above
# Chain of CDK6/cyclin D3 (Q00534 whole entry): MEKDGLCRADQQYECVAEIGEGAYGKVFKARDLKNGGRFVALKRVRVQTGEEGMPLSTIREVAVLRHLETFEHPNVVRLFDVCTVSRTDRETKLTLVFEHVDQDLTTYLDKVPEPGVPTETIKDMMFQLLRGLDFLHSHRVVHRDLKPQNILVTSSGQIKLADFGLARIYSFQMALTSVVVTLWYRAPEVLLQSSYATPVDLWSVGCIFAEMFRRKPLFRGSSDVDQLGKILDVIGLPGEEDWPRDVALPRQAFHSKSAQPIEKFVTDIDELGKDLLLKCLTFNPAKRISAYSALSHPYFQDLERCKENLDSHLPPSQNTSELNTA
# Method in brief: as §3
# A2058 [27] = assay: Induction of apoptosis in human A2058 cells assessed as early apoptotic cells at 0.2 uM measured after 48 hrs by Annexin V-FITC/propidium iodide staining based flow cytometry (reference value: 3.13 %); format: functional
# A2058 [28] = assay: Induction of cell cycle arrest in human A2058 cells assessed as accumulation at G1 phase at 0.2 uM after 24 hrs by propidium iodide/RNase staining based flow cytometric analysis (reference value: 48.05 %); format: functional
# MV4-11 = assay: Antiproliferative activity against human MV4-11 cells assessed as reduction in cell viability measured after 96 hrs by Celltiter-Glo luminescent assay; format: functional, cell-based; conditions: MV4-11, 96 h
# Method in brief: as §1
# A2058 [29] = assay: Induction of apoptosis in human A2058 cells assessed as viable cells at 0.4 uM measured after 48 hrs by Annexin V-FITC/propidium iodide staining based flow cytometry (reference value: 94.6 %); format: functional; conditions: read-out: Activity
# Chain of Cyclin-dependent kinase 1/cyclin B1 (P06493 whole entry): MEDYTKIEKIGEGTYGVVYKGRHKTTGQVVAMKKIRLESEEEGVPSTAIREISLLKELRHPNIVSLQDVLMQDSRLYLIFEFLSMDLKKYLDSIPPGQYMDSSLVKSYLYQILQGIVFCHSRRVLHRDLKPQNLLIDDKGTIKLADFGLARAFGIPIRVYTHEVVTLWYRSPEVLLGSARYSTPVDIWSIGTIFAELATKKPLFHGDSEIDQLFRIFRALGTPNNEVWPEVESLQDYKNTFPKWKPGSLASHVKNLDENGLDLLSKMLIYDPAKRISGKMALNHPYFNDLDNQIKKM
# Chain of Cyclin-dependent kinase 1/cyclin B1 (P14635 whole entry, further chain): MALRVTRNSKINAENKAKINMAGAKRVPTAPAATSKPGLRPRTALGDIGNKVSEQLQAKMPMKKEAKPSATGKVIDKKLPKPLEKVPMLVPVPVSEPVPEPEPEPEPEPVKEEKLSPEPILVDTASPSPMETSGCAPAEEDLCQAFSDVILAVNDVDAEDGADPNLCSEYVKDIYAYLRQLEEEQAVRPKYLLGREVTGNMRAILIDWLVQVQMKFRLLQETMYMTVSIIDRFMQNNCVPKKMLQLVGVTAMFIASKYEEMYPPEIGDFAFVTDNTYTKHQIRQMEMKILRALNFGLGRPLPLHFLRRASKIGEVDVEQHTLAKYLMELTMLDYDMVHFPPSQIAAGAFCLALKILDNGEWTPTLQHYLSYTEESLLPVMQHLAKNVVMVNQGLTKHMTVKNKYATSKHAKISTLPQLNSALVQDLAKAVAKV
structure (smiles),measurement,setting,value
CN1CCN(CCNC(=O)c2cccc(-c3ccc(F)c(C(=O)Nc4c[nH]nc4C(=O)Nc4ccc(F)cc4)c3F)c2)CC1,IC50,[1],350 nM
same,IC50,CDK2/Cyclin A2,67 nM
NC(=O)c1ccc(-c2ccc(F)c(C(=O)Nc3c[nH]nc3C(=O)Nc3ccc(F)cc3)c2F)cn1,Activity,A2058 [2],40%
same,IC50,CDK4/Cyclin D3,3480 nM
same,IC50,A2058 [3],295 nM
same,inhibition,[4],Dose-dependent effect
same,inhibition,[5],Tde
same,Activity,A2058 [6],21.7%
same,Activity,A2058 [7],14.6%
same,Activity,A2058 [8],41.44%
same,Activity,A2058 [9],48.05%
same,IC50,MRC5,54800 nM
same,inhibition,[10],Dose-dependent effect
same,Activity,A2058 [11],3.41%
same,IC50,CDK7/Cyclin H/MNAT1,> 18000 nM
same,Activity,A2058 [12],39.82%
same,IC50,[1],1020 nM
same,viability at 0.2 µM,A2058 [13],87.3%
same,Activity,A2058 [14],28.6%
same,IC50,CDK12/Cyclin K,> 18000 nM
same,Activity,A2058 [15],4.75%
same,Activity,A2058 [16],Dose-dependent effect
same,viability at 1 µM,A2058 [17],23.7%
same,Activity,A2058 [18],21.76%
same,IC50,CDK2/Cyclin A2,58 nM
same,Activity,A2058 [19],41.35%
same,IC50,CDK9/cyclin T1,1120 nM
same,"inhibition at 96 h, 100 µM",[20],32.5%
same,Activity,A2058 [21],Dose-dependent effect
same,inhibition,[22],Active
same,inhibition,[23],Active
same,inhibition,[24],Tde
same,IC50,CDK3/Cyclin E,113 nM
same,Activity,A2058 [25],7.66%
same,Activity,A2058 [26],8.32%
same,IC50,CDK6/cyclin D3,> 18000 nM
same,Activity,A2058 [27],4.52%
same,Activity,A2058 [28],36.89%
same,IC50,MV4-11,252 nM
same,viability at 0.4 µM,A2058 [29],55.1%
CN1CCC(CNC(=O)c2cccc(-c3ccc(F)c(C(=O)Nc4c[nH]nc4C(=O)Nc4ccc(F)cc4)c3F)c2)CC1,IC50,A2058 [3],3340 nM
same,IC50,[1],743 nM
same,IC50,CDK2/Cyclin A2,82 nM
O=C(Nc1ccc(F)cc1)c1n[nH]cc1NC(=O)c1c(F)ccc(-c2ccccc2)c1F,IC50,A2058 [3],2370 nM
same,IC50,[1],432 nM
same,IC50,CDK2/Cyclin A2,86 nM
